Shown are actives, neighbours in structure and some others; about 1.2% of the full set was active somewhere.
SK-BR-3 tox 24h: SK-BR-3 proliferation inhibitors; SK-BR-3 viability, CellTiter-Glo ATP luminescence, 24 h; active compounds read low; viability, % at 10 µM; 41,000 tested, 0.47% active; AID 847;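 active = viability at or below the median of all test compounds minus 3 SD, in both replicates if run twice, cut at about 45% in these data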;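 also: 100% = median untreated cell wells and 0% = median positive control drug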
E coli RNAP: Escherichia coli RNA polymerase inhibition; P0A8V2; E. coli RNA polymerase, fluorescence transcription assay; inhibition, %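 (tested at 10 µM)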; 62,000 tested, 0.2% active; AID 559; in the data active = inhibition above about 20%;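 also: 0% = enzyme without compound and 100% = no enzyme blank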
Her2 expr inh: Her2 kinase expression inhibition. SKBR-3 HER2 protein level, AlphaScreen, 18-24 h; active compounds read low. 65,000 tested, 0.69% active. HER2 level % of control, % at 10 µM. AID 645;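 active = HER2 level under 5% of the carrier-only control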;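 also: 100% = DMSO carrier and 0% = 500 nM PU-H71 HSP90 inhibitor; lower value means stronger loss of Her2 protein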
TNAP act DEA: human TNAP activation, intermediate phosphate acceptor; P05186; purified TNAP, CDP-star luminescence, 100 mM DEA, 30 min; active compounds read high; scale: 0 levamisole-inhibited, 1 vehicle-only enzyme; activation factor at 20 µM; 64,000 tested, under 10 active; AID 813;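 active = activation factor of at least 2 at 20 µM, relative to controls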
AP ELISA ortho: orthogonal test for alternative complement pathway inhibitors. 62,000 tested, 0.08% active. Human serum alternative complement pathway, LPS-coated ELISA, C3 deposition; tested in compound mixtures. inhibition, % at 5 µM. AID 1235;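 active = inhibition above 30% in each of the two pooled mixtures holding the compound, so the lower value exceeds 30%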;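 also: 0% = serum in Mg-EGTA without compound and 100% = EDTA serum blank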
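Assay system: Human serum alternative complement pathway, C3 deposition on LPS-coated wells | Incubation: 1 h serum-compound exposure at 37 °C | Doses: 5 µM per compound in ten-compound mixtures | Read-out: Percent inhibition | Technique: ELISA with HRP anti-human C3 antibody, TMB substrate, absorbance 450 nm | Replication: Two pool placements per compound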
MMP-13 inhibitor: MMP13 (human) collagenase inhibition; AID 570; 65,000 tested, 0.07% active; inhibition, % at 4 µM; MMP-13 fTHP FRET cleavage, Mca fluorescence;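 active = inhibition above the mean of compound-free control plate wells plus 3 SD, cut at about 14% in these data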;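 also: 0% = DMSO wells and 100% = wells with reference MMP-13 inhibitor after basal subtraction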
Numbers without * were called inactive.

Screening CCOc1ccc(C2/C(=C(\O)c3ccc(OC)c(OC)c3)C(=O)C(=O)N2c2cc(C)on2)cc1OC (centres undefined) returned SK-BR-3 tox 24h 97, E coli RNAP -10, Her2 expr inh 86, TNAP act DEA 0.9, AP ELISA ortho 29 and MMP-13 inhibitor 1.
For CC(=O)Nc1nc(CC(C)C)cc(-c2ccco2)c1C#N the results were SK-BR-3 tox 24h 104, E coli RNAP 4, Her2 expr inh 65, TNAP act DEA 0.8, AP ELISA ortho 8 and MMP-13 inhibitor -94.
Screening Cc1ccc(/C=C/C2=Cc3c(sc(NC(=O)CSc4n[nH]c(N)n4)c3C#N)C(C)(C)C2)o1 returned E coli RNAP 3, Her2 expr inh -1.5*, TNAP act DEA 0.9, AP ELISA ortho 8 and MMP-13 inhibitor 3.
CCCC(=O)c1c(NC(C)C)cc(C)oc1=O was read as SK-BR-3 tox 24h 91, E coli RNAP 7, Her2 expr inh 95, TNAP act DEA 0.9, AP ELISA ortho -4 and MMP-13 inhibitor -8.
For Cc1ccc(-c2ccc(/C=N/c3ncn[nH]3)o2)cc1Cl the results were SK-BR-3 tox 24h 35*, E coli RNAP 1, Her2 expr inh 12, TNAP act DEA 0.8 and MMP-13 inhibitor -5.
CCOc1ccccc1N(CC(=O)N1CCOCC1)S(=O)(=O)c1ccccc1 was read as SK-BR-3 tox 24h 91, E coli RNAP -11, Her2 expr inh -21*, TNAP act DEA 0.9, AP ELISA ortho 2 and MMP-13 inhibitor 1.
CCc1nc(C)ccc1OCC(=O)NCCCN(C)C was read as SK-BR-3 tox 24h 87, E coli RNAP 9, Her2 expr inh -28*, TNAP act DEA 0.9, AP ELISA ortho 5 and MMP-13 inhibitor 2.
Screening COc1ccc(Br)cc1C1NC(=O)c2c(sc3c2CCN(C)C3)N1 (centres undefined) returned SK-BR-3 tox 24h 43*, E coli RNAP 2, Her2 expr inh 92, TNAP act DEA 0.8, AP ELISA ortho 14 and MMP-13 inhibitor -1.
For O=C(NCc1ccc(F)cc1)C1CCN(C(=O)NCc2ccccc2)CC1 the results were SK-BR-3 tox 24h 91, E coli RNAP 11, Her2 expr inh 91, TNAP act DEA 0.8, AP ELISA ortho 4 and MMP-13 inhibitor -3.
`CCOC(=O)c1ccc(NCc2ccc3c(c2)OCO3)cc1` gave SK-BR-3 tox 24h 43*, E coli RNAP 11, Her2 expr inh 97, TNAP act DEA 0.9, AP ELISA ortho -3 and MMP-13 inhibitor 1.
COc1ccc(-c2cc(NCCc3ccncc3)n3ncnc3n2)cc1 was read as SK-BR-3 tox 24h 84, E coli RNAP -4, Her2 expr inh 84, TNAP act DEA 1, AP ELISA ortho 13 and MMP-13 inhibitor -16.
For CC1CCN(c2ccc(C(=O)O)cc2N)CC1 the results were SK-BR-3 tox 24h 43*, E coli RNAP 8, Her2 expr inh 84, TNAP act DEA 0.9, AP ELISA ortho 4 and MMP-13 inhibitor -3.
For CC1(C(=O)NCc2cccnc2)CCC(=O)N1Cc1cccs1 (centres undefined) the results were E coli RNAP 6, Her2 expr inh 111, TNAP act DEA 0.9, AP ELISA ortho 36* and MMP-13 inhibitor -1.
Screening CC(=O)Nc1nonc1NC(C)=O returned SK-BR-3 tox 24h 81, E coli RNAP 6, Her2 expr inh 89, TNAP act DEA 1, AP ELISA ortho 3 and MMP-13 inhibitor 2.
Screening O=C(CN1C(=O)c2ccccc2S1(=O)=O)N1CCN(Cc2ccc3c(c2)OCO3)CC1 returned SK-BR-3 tox 24h 40*, E coli RNAP 10, Her2 expr inh 85, TNAP act DEA 1, AP ELISA ortho -26 and MMP-13 inhibitor 5.
COc1ccc(S(=O)(=O)n2nc(OC(=O)c3ccccc3Br)cc2N)cc1 was read as SK-BR-3 tox 24h 97, E coli RNAP 3, Her2 expr inh 126, TNAP act DEA 0.9, AP ELISA ortho 16 and MMP-13 inhibitor 1.
For CCCCCc1c(C)nc(N2CCOCC2)[nH]c1=O the results were SK-BR-3 tox 24h 82, Her2 expr inh 74, TNAP act DEA 1, AP ELISA ortho 16 and MMP-13 inhibitor 1.
COc1ccc(CN2CCCC2C(=O)Nc2ccc(OC)c(OC)c2)cc1OC (centres undefined) was read as SK-BR-3 tox 24h 93, E coli RNAP 3, Her2 expr inh 105, TNAP act DEA 0.9, AP ELISA ortho 9 and MMP-13 inhibitor -11.
